# Columns and labels:
# Oryctolagus cuniculus [1] = species: Oryctolagus cuniculus; experiment: Tested for maximum aggregation units at specified molar concentration; type: functional
# Procedure, shortened: (§1)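 Platelet-rich plasma from citrated cardiac-puncture blood of unanesthetized male New Zealand white rabbits, low-speed spin. Count adjusted with platelet-poor plasma, within 350000-600000/µL. 450 µL PRP plus 50 µL compound stock solution. EC50 taken as the concentration giving 50% of that compound's own maximum aggregation, from the mean dose-response curve of experiments with two to six replicates per dose. Maximum aggregation given in aggregation units at the stated molar concentration.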
# Rattus norvegicus [2] = experiment: Tested for the dose needed to decrease mean arterial blood pressure (MABP) 50 mmHg in male rats, iv; type: functional
# Procedure, shortened: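 Spontaneously hypertensive rats, arterial and venous catheters tunneled subcutaneously and exteriorized at the neck, studied at least 16 h after surgery while held in restraining cages. Compound dissolved in saline or 10-25% ethanol in saline, given as a rapid iv bolus at 1 mL/kg followed by a flush. Pressure read at 1-min intervals for 15 min after dosing. Maximum MABP change per rat, averaged per dose. Least-squares regression, solved for a −50 mmHg response.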
# [3] = Ratio = (MABP / platelet EC50 ) x 10 E -8; type: functional
# Procedure, shortened: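 Intravenous dose lowering MABP by 50 mmHg in spontaneously hypertensive rats, divided by the EC50 for aggregation of rabbit platelet-rich plasma, then multiplied by 10^-8.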
# Oryctolagus cuniculus [4] = species: Oryctolagus cuniculus; experiment: Tested for the molar concentration required to cause 50% of maximum aggregation
# Rattus norvegicus [5] = species: Rattus norvegicus; experiment: Tested for the molar concentration required to cause 50% of maximum aggregation; type: functional, organism-based; procedure, shortened: as §1
# Oryctolagus cuniculus [6] = species: Oryctolagus cuniculus; experiment: Tested for maximum aggregation units at specified molar concentration; g= No response; type: functional; procedure, shortened: as §1
SMILES,Max platelet response (Oryctolagus cuniculus [1]),Dose (Rattus norvegicus [2]),Ratio [3],EC50 (Oryctolagus cuniculus [4]),EC50 (Rattus norvegicus [5]),Max platelet response (Oryctolagus cuniculus [6])
CCCCCCCCCCCCCCc1cccc(OCC(COP(=O)([O-])OCC[N+](C)(C)C)OC(C)=O)c1 (configuration not stated),70,0.43 µg/kg,0.1,44 nM,–,–
CCCCCCCCCCCCCCCCCC(COP(=O)([O-])OCC[N+](C)(C)C)OC(C)=O (configuration not stated),31,357.3 µg/kg,1.15,–,3100 nM,–
CCCCCCCCCCCCCCCCOCC(COP(=O)([O-])OCC[N+](C)(C)C)OC(C)=O (configuration not stated) [PLATELET ACTIVATING FACTOR],71,1.25 µg/kg,0.56,22.2 nM,–,–
CCCCCCCCCCCCCCCCc1ccccc1OCC(COP(=O)([O-])OCC[N+](C)(C)C)OC(C)=O (configuration not stated),–,–,–,> 10000 nM,–,No response
CCCCCCCCCCCCCCCCCCOCC(COP(=O)([O-])OCC[N+](C)(C)C)OC(C)=O (configuration not stated),79,3.17 µg/kg,1.98,16 nM,–,–
CCCCCCCCCCCCCCc1ccc(OCC(COP(=O)([O-])OCC[N+](C)(C)C)OC(C)=O)cc1 (configuration not stated),80,12.56 µg/kg,2.37,53 nM,–,–
